# Measured values reported in PubChem BioAssay AID504383 (The Scripps Research Institute Molecular Screening Center, 2011).
# Screen size: about 2,500 compounds; about 1,200 (48%) were called active.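 The calls were made as follows: active = mean activation above the low control average plus 3 SD, as set in the primary screen (cut at about 12% in these data); inactive = the rest.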 The set was probably picked from earlier hits. The list shows a part of the results.
# Molecular target: Troponin I, cardiac muscle (Homo sapiens) + Troponin T, cardiac muscle (Homo sapiens) + Troponin C, slow skeletal and cardiac muscles (Homo sapiens) (UniProt P19429+P45379+P63316)
# Experiment: cardiac RTF calcium sensitivity activators, confirmation, biochemical, IANBD-TnC fluorescence, triplicate (AID 504383);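 also: 0% = DMSO at 0.472 mM calcium and 100% = DMSO at 2.9 mM calcium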
# Settings: IANBD-labeled cardiac RTF, Ca2+ sensitivity fluorescence; at 7.2 µM; stronger effect = higher value; scaled from EC20 to saturating calcium; tested at EC20 calcium, 0.472 mM
# In short: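 Test system: labelled regulated thin filament protein complex. Dosing: single nominal compound dose of 7.2 µM. Benchmarks: EC20 and EC100 calcium wells. Read-out basis: fluorescence gain scaled between EC20 and EC100 calcium controls. Probe or stimulus: submaximal calcium at 0.472 mM (EC20). Technique: fluorescence. Times: 15 min compound exposure, 25 °C.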
row,SMILES,activation
1,COc1ccc(C2C(C(=O)c3cccs3)=C(O)C(=O)N2c2nncs2)cc1 (centres undefined),20.1% (active)
2,Cc1cc(C)c(C(N)=O)c(Nc2ccc(F)cc2)n1,1.65% (inactive)
3,CN(C)c1ccc(/C=C2\SC(=O)N(CCc3nnc(N)s3)C2=O)cc1,5.55% (inactive)
4,CC(C)=CCC/C(C)=C/Cc1c(O)ccc(C(=O)/C=C/c2ccc(O)cc2)c1O,563% (active)
5,C/C(=N\NC(=O)c1cc2c(s1)CCC(C)C2)c1ccc[nH]1 (centres undefined),5.66% (inactive)
6,O=c1cc(CN2CCCc3ccccc32)nc2sccn12,5.39% (inactive)
7,COC1C/C(=N\O)C2OC(c3ccccc3)OCC2O1 (centres undefined),6.29% (inactive)
8,CCn1c(O)c(/C=N/N=C/c2ccccc2)c2ccc(C3=NNC(=O)CC3)cc21,10.2% (inactive)
9,COc1ccc(C(=O)/C=C/c2cn(CC(O)CN3CCOCC3)c3ccccc23)cc1 (centres undefined),21.6% (active)
10,CC(=O)Nc1cc(C(=O)NCc2ccco2)ccc1Sc1ccc(F)cc1,69.2% (active)
11,O=C(O)CSc1nc2ccccc2nc1Cc1ccccc1F,413% (active)
12,COc1ccc(-c2cc(C(F)(F)F)nc(S(=O)(=O)CCCC(=O)Nc3cc(C)on3)n2)cc1OC,16.4% (active)
13,COc1ccc(OCC(=O)OCCNC(=O)c2cccnc2)cc1,5.53% (inactive)
14,Cc1c(CN2CCCC(C)C2)c(O)n(CCO)c(=O)c1C#N (centres undefined),11.9% (active)
15,CCC(C)NC(=O)C1CC(=O)N(CCc2ccc(F)cc2)C1 (centres undefined),331% (active)
16,CC(=O)Nc1sc2c(c1-c1nc3ccccc3s1)CCN(C(C)C)C2,10.5% (inactive)
17,COc1ccccc1-[n+]1c(C)cc(/C=C2\Sc3ccccc3N2C)cc1C,12% (active)
18,CCC1Oc2ccc(C)cc2N(CC(=O)NCc2cccs2)C1=O (centres undefined),-5.95% (inactive)
19,COc1cc(Cl)c(S(=O)(=O)NCc2ccccn2)cc1Cl,7.75% (inactive)
20,COc1ccc2c(c1)cc(C(=O)N[C@@H](CCSC)C(=O)N1CCC[C@H]1C(=O)O)n2C,20.4% (active)
21,O=C(CO/N=C/c1ccccc1OC(F)F)NCc1cccs1,70.3% (active)
22,c1ccc(Nc2nc3ccccc3n3cnnc23)cc1,10.4% (inactive)
23,CC(=O)OCCn1c2nc(=O)[nH]c(=O)c-2nc2cc(C)c(C)cc21,1.76% (inactive)
24,CN1CCc2c(sc3c2C(=O)NC(c2ccco2)N3)C1 (centres undefined),1.53% (inactive)
25,COC(=O)C(C)n1cnc2c(nnn2Cc2ccc(Cl)cc2)c1=O (centres undefined),12.4% (active)

row,SMILES,activation
1,CC(=O)c1cc2c(cc1N/C(=N/S(=O)(=O)c1ccc(Br)cc1)c1ccccc1)OCO2,5.61% (inactive)
2,C[C@H]1COc2c(N3CCN(C)CC3)c(F)cc3c(=O)c(C(=O)O)cn1c23,6.23% (inactive)
3,COc1ccc(/C=N/NC(=O)c2cc(OC)c(OC)c(OC)c2)cc1CN1CCc2cc(OC)c(OC)cc2C1C (centres undefined),28.3% (active)
4,O=C(NCCOc1ccccc1Cl)C(=O)Nc1ccccc1,11.1% (inactive)
5,O=C(NCc1ccco1)C1Cc2ccccc2CN1C(=O)c1ccco1 (centres undefined),2880% (active)
6,O=C(C1=C(O)C(=O)N(c2nccs2)C1c1ccccc1)c1cc2ccccc2o1 (centres undefined),5.32% (inactive)
7,CCCN1C(=O)/C(=C/c2ccc(N3CCOCC3)cc2)NC1=S,217% (active)
8,O=c1cc2oc3cc(O)c(O)cc3c(-c3ccccc3O)c-2cc1O,16.1% (active)
9,Cc1cc([N+](=O)[O-])nn1CC(=O)Nc1c(C)n(C)n(-c2ccccc2)c1=O,8.97% (inactive)
10,COc1cc(/C=N\NC(=O)CC(=O)NCCc2ccccc2)ccc1O,7.55% (inactive)
11,CCN(CC)C(=S)SCC(=O)c1c(C)[nH]c2ccccc12,27% (active)
12,N#Cc1c(-c2ccccc2F)cc(C2CC2)nc1SCC(=O)c1cccs1,14.3% (active)
13,CC(C)(C)c1ccc(-c2n[nH]c(=S)n2CC2CCCO2)cc1 (centres undefined),101% (active)
14,Cc1cccc2cc3c(N)c(C(=O)N4CCCc5ccccc54)sc3nc12,6.58% (inactive)
15,O=[N+]([O-])c1cc(-c2ccn[nH]2)ccc1Cl,10.1% (inactive)
16,CCN(CC)c1ccc(/C=c2\sc3nc4ccccc4n3c2=O)c(O)c1,41.3% (active)
17,CC(C)CC1=NN2C(=N)/C(=C\c3coc4ccccc4c3=O)C(=O)N=C2S1,13.7% (active)
18,Cc1cccc(CSc2ccc(-c3ccco3)nn2)c1,-0.44% (inactive)
19,Cc1ccccc1Nc1nnc(SCC(=O)c2cc3ccccc3o2)s1,6.8% (inactive)
20,COc1ccc(NC(=O)Cc2ccccc2)cn1,9.43% (inactive)
21,COc1ccc(N2C(=O)[C@@H]3[C@H](C2=O)[C@H]2c4ccccc4C=CN2[C@@H]3C(=O)Nc2ccccc2)cc1,55.7% (active)
22,CCOC(=O)c1c(C)oc2c1c(C=NCCO)c(O)c1ccccc12,4.94% (inactive)
23,COC(=O)CN1C(=S)N(c2ccc(OC)cc2)C(=O)/C1=C/c1ccc(N2CCOCC2)cc1,11.4% (inactive)
24,COCCN(C(=O)CN1CCCc2ccccc21)c1c(N)n(Cc2ccccc2)c(=O)[nH]c1=O,18.8% (active)
